From ChEMBL document CHEMBL4251722, “Identification of Ingol and Rhamnofolane Diterpenoids from Euphorbia resinifera and Their Abilities to Induce Lysosomal Biosynthesis” (2018)
Active and inactive are the calls of the source. The calls are words filed in the database; no cut-off is given here.

What was measured:
HeLa [1] = experiment: Up regulation of cathepsin B mRNA expression in human HeLa cells at 40 uM after 3 hrs by TRIzol dye based qRT-PCR analysis; format: functional, cell-based
HeLa [2] = experiment: Up regulation of cathepsin A mRNA expression in human HeLa cells at 40 uM after 3 hrs by TRIzol dye based qRT-PCR analysis; format: functional, cell-based
HeLa [3] = experiment: Up regulation of ATP6V0E1 mRNA expression in human HeLa cells at 40 uM after 3 hrs by TRIzol dye based qRT-PCR analysis; format: functional, cell-based
HeLa [4] = experiment: Up regulation of LAMP1 mRNA expression in human HeLa cells at 40 uM after 3 hrs by TRIzol dye based qRT-PCR analysis; format: functional, cell-based
HeLa [5] = experiment: Induction of lysosomal biosynthesis in human HeLa cells assessed as increase in staining intensity at 40 uM after 3 hrs by LysoTracker Red DND-99 staining based assay relative to control; format: functional
Procedure, shortened: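 HeLa cells given 40 μM for 3 h, then LysoTracker Red staining. Signal intensity is quantified as fold induction relative to DMSO-treated cells. HEP-14 at 40 μM is the positive control. Independent triplicates.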

HeLa [6] = experiment: Induction of lysosomal biosynthesis in human HeLa cells assessed as increase in staining intensity at 40 uM by LysoTracker Red DND-99 staining based assay; format: functional, cell-based; details: TDE = time-dependent effect
Procedure, shortened: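 Time course in HeLa cells at 40 μM over five treatment intervals, followed by LysoTracker Red staining. Output is fold induction of staining versus DMSO control. n = 3 independent experiments.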

HeLa [7] = experiment: Induction of lysosomal biosynthesis in human HeLa cells assessed as increase in staining intensity after 3 hrs by LysoTracker Red DND-99 staining based assay; format: functional, cell-based
Procedure, shortened: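 HeLa cells exposed 3 h to 10, 20, 40 and 60 μM test agent, then stained with LysoTracker Red. Lysosome induction is read as fold of LysoTracker Red signal over the DMSO negative control, with HEP-14 as positive control. Three independent experiments.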

| SMILES | Activity (HeLa [1]) | Activity (HeLa [2]) | Activity (HeLa [3]) | Activity (HeLa [4]) | Activity (HeLa [5]) [%] | Activity (HeLa [6]) | Activity (HeLa [7]) |
| --- | --- | --- | --- | --- | --- | --- | --- |
| COc1ccc(CC(=O)O[C@@H]2/C(C)=C/[C@@]34O[C@@]3(C[C@H](C)[C@@H]4OC(C)=O)C(=O)[C@H](C)[C@H](OC(C)=O)[C@@H]3[C@H]([C@@H]2OC(C)=O)C3(C)C)cc1 | Active | Active | Active | Active | 140.7 | Tde | Dose-dependent effect |
| COc1ccc([C@H](O)C(=O)O[C@@H]2/C(C)=C/[C@@]34O[C@@]3(C[C@H](C)[C@@H]4OC(C)=O)C(=O)[C@H](C)[C@H](OC(C)=O)[C@@H]3[C@H]([C@@H]2OC(C)=O)C3(C)C)cc1 | Active | Active | Active | Active | 155.9 | Tde | Dose-dependent effect |
| COc1ccc([C@H](O)C(=O)O[C@@H]2/C(C)=C/[C@@]34O[C@@]3(C[C@@](C)(O)[C@@H]4OC(C)=O)C(=O)[C@H](C)[C@H](OC(C)=O)[C@@H]3[C@H]([C@@H]2OC(C)=O)C3(C)C)cc1 | Active | Active | Active | Active | 143.5 | Tde | Dose-dependent effect |
